KCNQ1 act = potentiates or activates the human KCNQ1 potassium channel | B-score at 10 µM | P51787 | AID 2648 | 0.35% of 310,000 active | CHO-K1 KCNQ1, thallium flux FluxOR fluorescence; active compounds read high;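 active = fluorescence ratio B-score, a plate-corrected score, at least three library SD, with initial intensity B-score within 5 SD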
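Doses: Single concentration per compound, DMSO matched to controls | Test system: KCNQ1-transfected CHO-K1 cells | Timing: 90 min dye loading and 20 min compound exposure, both at room temperature | Measured by: Kinetic FluxOR thallium fluorescence, 10-s 1-Hz baseline, 110-s post-stimulus read | Medium: Assay buffer with matched DMSO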
Kir21 block = inhibitors of mouse Kir2.1 inward-rectifier potassium channel | P35561 | HEK293-Kir2.1, FluxOR thallium flux fluorescence; active compounds read low | B-score at 10 µM | 0.85% of 310,000 active | AID 1672;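 active = fluorescence ratio B-score at or below minus 3 SD of library scores, with starting-brightness B-score within 2 SD, cut at about -4.2 in these data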;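 note: channel flux triggered by added potassium and thallium sulfate stimulus; B-score of peak minus minimum fluorescence over baseline after thallium stimulus; more negative B-score means stronger Kir2.1 block with less thallium influx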
Target sequence (P35561 whole entry, looked up): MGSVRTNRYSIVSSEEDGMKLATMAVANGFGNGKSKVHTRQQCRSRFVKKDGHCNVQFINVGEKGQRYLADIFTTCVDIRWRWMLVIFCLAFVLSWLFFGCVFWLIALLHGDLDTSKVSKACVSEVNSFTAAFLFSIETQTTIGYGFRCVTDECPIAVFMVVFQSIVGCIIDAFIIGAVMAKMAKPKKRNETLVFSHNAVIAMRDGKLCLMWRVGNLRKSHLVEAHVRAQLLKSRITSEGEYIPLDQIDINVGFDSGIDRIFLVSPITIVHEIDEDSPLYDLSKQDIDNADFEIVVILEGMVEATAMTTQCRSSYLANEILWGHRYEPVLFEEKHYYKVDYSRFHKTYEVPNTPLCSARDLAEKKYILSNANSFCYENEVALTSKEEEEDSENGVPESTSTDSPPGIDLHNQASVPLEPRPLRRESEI
KCNK9 inh = inhibitors of human KCNK9 two-pore domain potassium channel | HEK293 KCNK9, FluxOR thallium flux fluorescence; active compounds read low | B-score at 10 µM | 1.2% of 310,000 active | AID 488922;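 active = ratio B-score over 3 SD below the library mean, with starting fluorescence within 5 SD of its mean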;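 note: negative B-score means less thallium flux so channel inhibition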
hERG rescue = compounds protecting human hERG from proarrhythmic drug block; Q12809; CHO-hERG, FluxOR thallium flux, dofetilide IC70 present; activation (rescue from dofetilide block), less the hit threshold, % at 10 µM; 0.51% of 310,000 active;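 active = activation above the mean of controls blocked by dofetilide plus 5 SD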;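 note: thallium influx through hERG after potassium depolarization seen as dye fluorescence rise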
KCNK3 inh = human KCNK3 channel inhibition, primary screen; B-score at 10 µM; O14649; CHO-KCNK3 thallium flux, FluxOR fluorescence; active compounds read low; AID 602410; 0.84% of 340,000 active;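 active = B-score under library mean minus 4 SD, starting fluorescence ratio at most library mean plus 5 SD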;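 note: more negative B-score means stronger inhibition of thallium flux through KCNK3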
KCNQ1 block = blocks the human KCNQ1 potassium channel; P51787; CHO-K1 KCNQ1, FluxOR thallium flux fluorescence; active compounds read high; B-score at 10 µM; 1.3% of 310,000 active;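 active = compounds whose thallium flux B-score, printed positive for inhibition, exceeds three library SD while starting fluorescence stays within three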;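 note: channel opened by potassium depolarization with thallium stimulus after 20 min compound exposure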
KCNK9 block conf = human KCNK9 inhibitor confirmation | shares compounds with KCNK9 inh | HEK293 KCNK9 cells, FluxOR thallium flux fluorescence | inhibition, % at 10 µM | 43% of 4,900 active | AID 492992;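 active = thallium signal inhibited by more than 5 SD of the compound-free buffer control wells, on both duplicate plates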
Kir2-1 spec = tests whether KCNK9 modulators also affect mouse Kir2.1. 4% of 4,900 active. shares compounds with KCNK9 inh. Kir2.1 cells, FluxOR thallium flux fluorescence. inhibition, % at 10 µM;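 active = thallium signal drop more than 5 SD beyond the mean of the no-compound control wells, seen in both duplicate plates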;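 note: signal is fluorescence rise after thallium addition divided by baseline fluorescence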
KCNK9 uninduced = second check of KCNK9 modulator effects in non-induced HEK293 cells | shares compounds with KCNK9 inh | FluxOR thallium flux | inhibition, % at 10 µM | 40% of 4,900 active | AID 492997;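 active = thallium signal drop beyond 5 SD of the untreated control mean, on both duplicate plates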
Hits are given with their value; – = inactive; · = not tested or not shown. Sampled rows, rich in hits. Any-hit rate of the full collection: about 3.7%.

SMILES	KCNQ1 act	Kir21 block	KCNK9 inh	hERG rescue	KCNK3 inh	KCNQ1 block	KCNK9 block conf	Kir2-1 spec	KCNK9 uninduced
CC1CCc2sc(C(=O)N3CCC(C(N)=O)CC3)cc2C1 (stereo not drawn)	·	·	·	·	–	·	·	·	·
NC(=O)c1ccc(Cc2ncc(C(F)(F)F)cc2Cl)s1	–	–	–	–	–	–	·	·	·
CCN(C(=O)/C=C/c1ccccc1)C1CCCCC1	–	–	–	–	–	–	–	–	–
Cc1sc(NC(=O)c2ccco2)c(C(c2cccnc2)N2CCC(C)CC2)c1C (stereo not drawn)	–	–	-14	–	–	9	66%	–	42%
COc1ccc(CN(C)CC(=O)Nc2cccc(S(N)(=O)=O)c2)c(OC)c1OC	–	–	–	–	–	–	·	·	·
CCCn1cc(S(=O)(=O)c2ccc(F)cc2)c(=O)c2cc(OCC)ccc21	–	–	–	–	–	–	·	·	·
Cc1ccc(C)c(S(=O)(=O)NCC(c2ccc3c(c2)OCO3)N2CCOCC2)c1 (stereo not drawn)	–	–	–	–	–	–	·	·	·
S=c1[nH]c2ccc(Cc3ccc4[nH]c(=S)[nH]c4c3)cc2[nH]1	–	–	–	–	–	–	·	·	·
C=CCn1c(SCC(=O)Nc2sccc2C(N)=O)nc2ccc(Cl)cc2c1=O	–	–	–	–	–	–	·	·	·
O=C(Nc1ccc(N2CCOCC2)cc1)c1ccc(Br)o1	–	–	–	–	–	–	·	·	·
COc1ccc(F)cc1S(=O)(=O)Nc1cc2c3c(c1)CC(=O)N3CCC2	–	–	–	–	–	–	·	·	·
Cc1nc(N2CCN(c3ccc(Cl)cc3)CC2)[nH]c(=O)c1C	–	–	–	–	–	–	·	·	·
CCOc1ccc2nc(SCC(=O)NC(=O)NCc3ccco3)[nH]c2c1	–	–	–	–	–	–	–	–	–
O=C(CN1CCN(C(C(=O)Nc2ccc(Cl)cc2C(F)(F)F)c2ccccc2)CC1)NC1CC1 (stereo not drawn)	·	·	·	·	–	·	·	·	·
CS(=O)(=O)N(CC(O)CON=C1c2ccccc2-c2ccccc21)c1ccc(F)cc1 (stereo not drawn)	–	–	–	–	–	–	·	·	·
COc1ccccc1NC(=O)Nc1sccc1-c1nc2ccccc2s1	–	–	-13	–	–	–	70%	–	40%
CN(Cc1c(C(=O)N(C)Cc2ccccc2)nc2ccccn12)CC1Cc2ccccc2O1 (stereo not drawn)	–	–	–	–	–	–	·	·	·
CCOC(=O)C1(CC2CC2)CCN(Cc2cn[nH]c2-c2ccccc2)CC1	–	–	–	–	–	–	·	·	·
CCCC(=O)N(CCN(Cc1ccccc1)C(=O)CCC)Cc1ccccc1	–	–	–	–	–	–	·	·	·
Cc1cccc(C(=O)Nc2ccc(NC(=O)c3ccccc3)cc2)c1	–	–	-11	–	–	–	54%	–	–
COc1ccc(CNC2CCCc3ccccc32)cc1OC (stereo not drawn)	–	–	–	–	–	–	·	·	·
CC1=CCC[C@@H]2[C@@](C)(CC/C(C)=C/C(=O)O)[C@H](C)CC[C@@]12C	–	–	–	–	–	–	–	–	–
NC(CCC(=O)NC(CS)C(=O)NCC(=O)O)C(=O)O (stereo not drawn)	·	·	·	·	–	·	·	·	·
CC(C)C[C@@H](CN1CCC[C@@H]1CN1C(=O)C(=O)NC[C@@H]1Cc1ccccc1)N1C[C@H](Cc2ccccc2)N(CC2CCCCCC2)C(=O)C1=O	·	·	·	·	–	·	·	·	·
Cc1ccccc1N1CCN(C2CCCN(C(=O)c3cnsn3)C2)CC1 (stereo not drawn)	–	–	–	–	–	–	–	–	–

Source: PubChem (Johns Hopkins Ion Channel Center)
